Measured values published in ChEMBL document CHEMBL3804770 (J Med Chem, 2016).
pIC50: −log10 of the molar value. The source made the active and inactive calls. The calls are words filed in the database; no cut-off is given here.

Columns and labels:
[1] = Dark cytotoxicity against human SKOV3 cells assessed as cell viability after 72 hrs by MTT assay; assay type: cell-based; conditions: SK-OV-3, 72 h
Outline: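 SKOV-3 cells seeded at 5000/well, incubated 24 h, then treated from 2 mM DMSO stocks diluted in medium to final concentrations; kept in the dark 72 h. MTT ([…]) added, formazan dissolved in DMSO, absorbance 570 nm minus 650 nm background; viability as percentage of untreated wells.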

[2] = Drug uptake in cytosol of human SKOV3 cells at 0.5 uM after 23 hrs by tubulin tracker green fluorescent dye based confocal microscopy; assay type: ADME, cell-based, SK-OV-3
Outline: (§1)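 SKOV-3 cells grown in α-MEM with 10% bovine growth serum, 2 mM L-glutamine, penicillin/streptomycin and fungizone were seeded on coverslips, cultured 24 h, then exposed to prodrug at 500 nM for 24 h under minimal light. Tubulin tracker green, 1 µM final in HBSS, added 45-60 min at 37 °C, then washed. Confocal imaging: tracker excitation 488 nm/emission 500-550 nm, prodrug excitation 633 nm/emission 650-800 nm, three random fields per treatment.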

[3] = Photocytotoxicity against human SKOV3 cells assessed as cell viability incubated for 24 hrs under dark conditions followed by 5.6 mW/cm2 of laser illumination for 30 mins measured after 72 hrs by MTT assay; assay type: functional, cell-based; conditions: SK-OV-3
Outline: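 SKOV-3 cells (5000/well) dosed from 2 mM DMSO stocks diluted in medium; after 24 h dark incubation, plates illuminated uncovered on orbital shaker with 690 nm diode laser, 5.6 mW/cm² for 30 min (10 J/cm²). Incubated a further 72 h, then MTT read at 570 nm with 650 nm background; viability as percentage of untreated controls.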

[4] = Drug degradation […] at 10 uM after 24 hrs by HPLC analysis under dark conditions; assay type: physicochemical; conditions: read-out: Drug degradation
Outline: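 10 μM solution in complete cell culture medium, made from DMSO stock, kept at 37 °C in the dark. Aliquots taken at 0, 2, 24, 48, 96 and 168 h, extracted with dichloromethane, reconstituted in 5% DMSO in ACN. Analysed by isocratic HPLC (90% ACN/10% 10 mM ammonium acetate, 0.5 mL/min); remaining percentage versus t = 0, three experiments.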

Tubulin (Sus scrofa) [5] = target: T1, Tubulin (Sus scrofa) (UniProt P02554+P02550); test: Induction of porcine brain tubulin polymerization at 1.5 uM irradiated with 5.6 mW/cm2 of far-red light for 30 mins measured every 2 mins for 1 hr by fluorescence analysis
[6] = Ratio of compound IC50 to PTX IC50 for dark cytotoxicity against human SKOV3 cells; assay type: cell-based, SK-OV-3; conditions: read-out: Ratio IC50
[7] = Ratio of photocytotoxic IC50 for human SKOV3 cells measured after drug wash out to photocytotoxic IC50 for human SKOV3 cells measured before drug wash out; assay type: functional, SK-OV-3
Tubulin (Sus scrofa) [8] = target: T1, Tubulin (Sus scrofa); test: Induction of porcine brain tubulin polymerization at 3 uM after 40 mins by fluorescence analysis in presence of GTP
Outline: (§2)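 Fluorescence-based tubulin polymerization kit. Compound in DMSO diluted with water, then combined with tubulin and GTP in buffer at 37 °C. Fluorescence (excitation 360 nm, emission 450 nm) read every 2 min for 1 h.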

[9] = Drug uptake in nucleus of human SKOV3 cells at 0.5 uM after 23 hrs by tubulin tracker green fluorescent dye based confocal microscopy; assay type: ADME, cell-based; conditions: sk-ov-3, 23 h; outline: as §1
[10] = nOctanol-phosphate buffer partition coefficient, log D of the compound at pH 7.4 incubated for 3 hrs in dark condition by fluorimeter; assay type: physicochemical; conditions: octanol/water, pH 7.4, 3 h
[11] = Photocytotoxicity against human SKOV3 cells assessed as cell viability incubated for 24 hrs under dark conditions followed by 5.6 mW/cm2 of laser illumination for 30 mins measured 72 hrs post drug wash out by MTT assay; assay type: functional, cell-based; conditions: SK-OV-3
Outline: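 SKOV-3 cells (5000/well) held 24 h in the dark with drug, illuminated at 690 nm, 5.6 mW/cm², 30 min (10 J/cm²). Medium then replaced with fresh medium to remove released material, followed by 72 h incubation and MTT readout (570 nm, 650 nm background), viability relative to untreated wells.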

[12] = Retention time of the compound at 10 uM by HPLC analysis; assay type: physicochemical
Outline: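 Complete medium containing 10 µM compound held at 37 °C in the dark. Samples were extracted into dichloromethane, dried, and taken up in 5% DMSO in ACN. Isocratic HPLC with 90% ACN/10% 10 mM ammonium acetate at 0.5 mL/min; detection by diode array at 675 nm.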

Tubulin (Sus scrofa) [13] = target: T1, Tubulin (Sus scrofa); test: Induction of porcine brain tubulin polymerization at 30 uM measured every 2 mins for 1 hr by fluorescence analysis in presence of GTP; outline: as §2
[14] = Drug degradation in complete medium at 10 uM after 96 hrs by HPLC analysis under dark conditions
[15] = Retention time of the compound in DMSO treated with (Pc-(L-PTX)2) by mass spectroscopy/HPLC analysis; assay type: physicochemical

T1 sequence (P02550 whole entry, looked up): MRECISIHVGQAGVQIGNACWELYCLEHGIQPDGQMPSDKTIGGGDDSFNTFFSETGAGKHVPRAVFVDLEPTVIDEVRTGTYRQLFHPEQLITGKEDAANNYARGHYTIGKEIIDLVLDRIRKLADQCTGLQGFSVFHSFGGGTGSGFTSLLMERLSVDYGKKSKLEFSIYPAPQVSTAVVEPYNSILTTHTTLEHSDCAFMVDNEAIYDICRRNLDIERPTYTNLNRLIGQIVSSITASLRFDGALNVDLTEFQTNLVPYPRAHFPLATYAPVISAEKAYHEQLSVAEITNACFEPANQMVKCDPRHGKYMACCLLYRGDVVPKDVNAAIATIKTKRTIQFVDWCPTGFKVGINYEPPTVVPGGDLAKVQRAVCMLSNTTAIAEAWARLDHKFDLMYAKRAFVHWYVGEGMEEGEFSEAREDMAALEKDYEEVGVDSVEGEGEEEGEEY
T1 sequence (P02554 whole entry, looked up): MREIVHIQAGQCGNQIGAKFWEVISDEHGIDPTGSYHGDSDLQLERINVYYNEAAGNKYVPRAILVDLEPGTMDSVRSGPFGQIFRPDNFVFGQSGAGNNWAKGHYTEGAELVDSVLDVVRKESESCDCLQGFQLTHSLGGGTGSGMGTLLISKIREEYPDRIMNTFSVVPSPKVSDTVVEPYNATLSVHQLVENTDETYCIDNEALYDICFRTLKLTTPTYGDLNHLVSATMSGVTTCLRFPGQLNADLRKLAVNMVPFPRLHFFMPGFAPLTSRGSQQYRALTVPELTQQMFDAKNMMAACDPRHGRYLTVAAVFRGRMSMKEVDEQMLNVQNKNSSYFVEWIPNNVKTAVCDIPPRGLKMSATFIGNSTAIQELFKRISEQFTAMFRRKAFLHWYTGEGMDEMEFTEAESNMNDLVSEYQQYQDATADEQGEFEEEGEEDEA

Structure (SMILES) | pIC50 [1] | Drug uptake [2] | pIC50 [3] | degraded at 24 h, 10 µM [4] [%] | Activity (Tubulin (Sus scrofa) [5]) | selectivity ratio [6] | Ratio IC50 [7] | Activity (Tubulin (Sus scrofa) [8]) | Drug uptake [9] | logD [10] | pIC50 [11] | Retention_time [12] [min] | Activity (Tubulin (Sus scrofa) [13]) | degraded at 96 h, 10 µM [14] [%] | Retention_time [15] [min]
CC(=O)O[C@H]1C(=O)[C@@]2(C)[C@H](O)C[C@@H]3OC[C@]3(OC(C)=O)[C@@H]2[C@@H](OC(=O)c2ccccc2)[C@]2(O)C[C@@H](OC(=O)[C@@H](OC(=O)CCC(=O)N3CCN(CCO[Si]4(OCCN5CCN(C(=O)CCC(=O)O[C@@H](C(=O)O[C@@H]6C[C@@]7(O)[C@H](OC(=O)c8ccccc8)[C@H]8[C@@]9(OC(C)=O)CO[C@H]9C[C@@H](O)[C@]8(C)C(=O)[C@H](OC(C)=O)C(=C6C)C7(C)C)[C@H](NC(=O)c6ccccc6)c6ccccc6)CC5)n5c6c7ccccc7c5/N=C5N=C(/N=c7/c8ccccc8/c(n74)=N/C4=NC(=N\6)/c6ccccc64)c4ccccc4\5)CC3)[C@H](NC(=O)c3ccccc3)c3ccccc3)C(C)=C1C2(C)C (some centres undefined) | 5.89 | Active | 7.62 | 4 | inactive | 270 | 2 | inactive | Not Active | > 3.1 | 7.28 | 21 | inactive | 14 | –
CC(=O)O[C@H]1C(=O)[C@@]2(C)[C@H]([C@H](OC(=O)c3ccccc3)[C@]3(O)C[C@H](OC(=O)[C@H](O)[C@@H](NC(=O)c4ccccc4)c4ccccc4)C(C)=C1C3(C)C)[C@]1(OC(C)=O)CO[C@@H]1C[C@@H]2O [PACLITAXEL] | 8.33 | – | – | – | – | – | – | – | – | – | – | – | – | – | 11
CC(=O)O[C@H]1C(=O)[C@@]2(C)[C@H]([C@H](OC(=O)c3ccccc3)[C@]3(O)C[C@H](OC(=O)[C@H](OC(=O)/C=C/N4CCN(CCO[Si]5(OCCN6CCN(/C=C/C(=O)O[C@@H](C(=O)O[C@H]7C[C@@]8(O)[C@@H](OC(=O)c9ccccc9)[C@@H]9[C@]%10(OC(C)=O)CO[C@@H]%10C[C@H](O)[C@@]9(C)C(=O)[C@H](OC(C)=O)C(=C7C)C8(C)C)[C@@H](NC(=O)c7ccccc7)c7ccccc7)CC6)n6c7c8ccccc8c6/N=C6N=C(/N=c8/c9ccccc9/c(n85)=N/C5=NC(=N\7)/c7ccccc75)c5ccccc5\6)CC4)[C@@H](NC(=O)c4ccccc4)c4ccccc4)C(C)=C1C3(C)C)[C@]1(OC(C)=O)CO[C@@H]1C[C@@H]2O | 6.04 | Active | 8.41 | – | Active | 190 | 23 | inactive | Not Active | > 3.1 | 7.05 | 32 | inactive | < 7 | –
